Experimental data: publication PMC7318068 (ACS Central Science, 2020)

Assays:
MDA-MB-468 xenografts = assay: Drug efficacy test in MDA-MB-468 xenograft mouse model; format: in vivo, athymic nude mice; details: 200 mg/kg PO twice weekly
Outline: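 Polyclonal MDA-MB-468 cells were injected into both flanks of female nude mice. From day 7, test compound (200 mg/kg) or vehicle DMSO was given by oral gavage twice weekly, 5 mice per group. Tumor volume was normalized to time zero and plotted against time. Growth rate was the linear-regression slope; groups were compared by two-tailed unpaired t-test.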

MDA-MB-468 cells [1] = assay: Drug effect persistence assay; format: cell-based; details: EC60 concentration 48 h, then 24 h recovery
[2] = test system: T47D and T47D MK-2206-resistant cells; assay: Cell viability of T47D; format: cell-based; details: 72 h
[3] = test system: Akt3(T305)-phosphorylation; assay: Halo-Akt3 phospho-T305 levels by western blot and ELISA; format: cell-based; details: saturating doses
Halo-Akt3(wt) = Halo-Akt3(wt) (Homo sapiens, UniProt Q9Y243); format: cell-based; details: 5 μM
Akt1, Akt2, Akt3 = details: cited from earlier work
Halo-Akt3(C119S) = Halo-Akt3(C119S) (Homo sapiens, UniProt Q9Y243, C119S); format: cell-based; details: 5 μM, 48 h, then withdrawal
Outline: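 HEK293T cells co-expressing the AktAR ratiometric-FRET reporter and Halo-Akt3(C119S) were exposed to test compound (5 μM) or DMSO for 24–48 h. They were then rinsed twice and recovered in drug-free media for 24 h. Akt kinase activity was imaged live by confocal ratiometric FRET with 458 nm argon-laser excitation at set times.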

MDA-MB-468 cells [4] = assay: Cell viability assay for combinatorial effect of AZ-82 and MK-FNE or MK-2206; format: cell-based; details: 72 hours

Sequence of Halo-Akt3(wt) (Q9Y243 whole entry): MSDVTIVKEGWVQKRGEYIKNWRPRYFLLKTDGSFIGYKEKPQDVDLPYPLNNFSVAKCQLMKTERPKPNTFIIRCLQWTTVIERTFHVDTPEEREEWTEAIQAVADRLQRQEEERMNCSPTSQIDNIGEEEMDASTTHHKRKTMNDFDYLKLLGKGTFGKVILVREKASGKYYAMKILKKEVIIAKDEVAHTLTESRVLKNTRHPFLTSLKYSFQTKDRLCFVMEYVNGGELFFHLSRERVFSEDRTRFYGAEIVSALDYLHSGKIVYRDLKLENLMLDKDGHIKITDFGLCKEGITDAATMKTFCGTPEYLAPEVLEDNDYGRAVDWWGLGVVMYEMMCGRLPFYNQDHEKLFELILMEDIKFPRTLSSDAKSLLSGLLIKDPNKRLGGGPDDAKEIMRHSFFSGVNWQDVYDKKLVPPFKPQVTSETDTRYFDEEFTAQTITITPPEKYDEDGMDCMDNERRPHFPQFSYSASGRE
Sequence of Halo-Akt3(C119S) (Q9Y243 whole entry C119S): as the sequence (Q9Y243 whole entry) above, with C119S counted along it

SMILES	tumor-growth suppression overall (MDA-MB-468 xenografts; vs DMSO) [%]	slope (m) of fold change in tumor size vs day, linear regression (MDA-MB-468 xenografts; DMSO 0.0638 ± 0.0032)	blood glucose levels (MDA-MB-468 xenografts; Day 21, 4 days after termination of dosing)	regrowth after compound withdrawal (MDA-MB-468 cells [1])	Fold increase in resistance = EC50(MK-res)/EC50(wt) [2] [fold]	Akt3(T305)-phosphorylation [3]	ratiometric-FRET signal (Akt activity) under treatment (Halo-Akt3(wt); 24 h, vs DMSO)	Akt3(wt) activity after 24 h withdrawal in drug-free media (Halo-Akt3(wt); 48 h, then withdrawal)	higher affinity for Akt1 than Akt3 (Akt1, Akt2, Akt3) [fold]	preference of Akt2 over Akt3 for binding (Akt1, Akt2, Akt3)	Akt3(C119S) activity after 24 h withdrawal in drug-free media (Halo-Akt3(C119S))	effect on proliferation inhibition by MK-FNE or MK-2206 (MDA-MB-468 cells [4])
NC1(c2ccc(-c3nc4ccn5c(=O)[nH]nc5c4cc3-c3ccccc3)cc2)CCC1 [MK-2206]	14	0.0547 ± 0.0018	elevated relative to MK-FNE-treated mice	statistically significant regrowth was observed	5	fully suppressed	suppressed the ratiometric-FRET signal	kinase activity was restored	~100	around 10 fold	recovery to normal activity levels	–
CCCc1cc(C(=O)N[C@H](Cc2ccc(-c3cccc(OC(F)(F)F)c3)nc2)C(=O)N[C@@H]2CCNC2)sc1C [AZ82]	–	–	–	–	–	–	–	–	–	–	–	selectively promoted resistance to MK-FNE, but not MK-2206
